According to ChEMBL document CHEMBL1641566, “N-(Pyridin-3-yl)benzamides as selective inhibitors of human aldosterone synthase (CYP11B2)” (Bioorg Med Chem Lett, 2011):

Assays:
[1] = biological target: T1, Cytochrome P450 11B1, mitochondrial (Homo sapiens, UniProt P15538); experiment: Inhibition of human steroid-11beta-hydroxylase expressed in chinese hamster V79 cells using 11-deoxycorticosterone as substrate; type: cell-based
T1 sequence (P15538 whole entry): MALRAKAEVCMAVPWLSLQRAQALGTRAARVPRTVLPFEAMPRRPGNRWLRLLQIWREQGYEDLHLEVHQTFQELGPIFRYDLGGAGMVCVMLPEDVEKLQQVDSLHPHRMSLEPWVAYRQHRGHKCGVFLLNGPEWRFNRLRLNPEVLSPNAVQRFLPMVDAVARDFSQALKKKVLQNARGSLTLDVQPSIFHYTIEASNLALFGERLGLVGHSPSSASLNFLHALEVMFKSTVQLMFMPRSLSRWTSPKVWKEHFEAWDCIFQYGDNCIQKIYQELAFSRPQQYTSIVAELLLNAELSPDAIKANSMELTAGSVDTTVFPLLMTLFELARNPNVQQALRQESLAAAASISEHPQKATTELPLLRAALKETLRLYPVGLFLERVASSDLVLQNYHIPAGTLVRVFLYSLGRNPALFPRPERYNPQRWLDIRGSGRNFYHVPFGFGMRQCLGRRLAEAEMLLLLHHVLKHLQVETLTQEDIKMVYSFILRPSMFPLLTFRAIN

[2] = biological target: T2, CYP11B1 (steroid-11beta-hydroxylase) (Homo sapiens, UniProt P15538); experiment: Inhibition of human steroid-11beta-hydroxylase expressed in chinese hamster V79 cells at 500 nM using 11-deoxycorticosterone as substrate
T2 sequence (P15538 whole entry): T1 sequence (P15538 whole entry)

Homo sapiens = species: Homo sapiens; experiment: Selectivity ratio of IC50 for human steroid-11beta-hydroxylase to IC50 for human aldosterone synthase
[3] = biological target: T3, Cytochrome P450 11B2, mitochondrial (Homo sapiens, UniProt P19099); experiment: Inhibition of human aldosterone synthase expressed in chinese hamster V79 cells at 500 nM using 11-deoxycorticosterone as substrate; settings: read-out: INH
T3 sequence (P19099 whole entry): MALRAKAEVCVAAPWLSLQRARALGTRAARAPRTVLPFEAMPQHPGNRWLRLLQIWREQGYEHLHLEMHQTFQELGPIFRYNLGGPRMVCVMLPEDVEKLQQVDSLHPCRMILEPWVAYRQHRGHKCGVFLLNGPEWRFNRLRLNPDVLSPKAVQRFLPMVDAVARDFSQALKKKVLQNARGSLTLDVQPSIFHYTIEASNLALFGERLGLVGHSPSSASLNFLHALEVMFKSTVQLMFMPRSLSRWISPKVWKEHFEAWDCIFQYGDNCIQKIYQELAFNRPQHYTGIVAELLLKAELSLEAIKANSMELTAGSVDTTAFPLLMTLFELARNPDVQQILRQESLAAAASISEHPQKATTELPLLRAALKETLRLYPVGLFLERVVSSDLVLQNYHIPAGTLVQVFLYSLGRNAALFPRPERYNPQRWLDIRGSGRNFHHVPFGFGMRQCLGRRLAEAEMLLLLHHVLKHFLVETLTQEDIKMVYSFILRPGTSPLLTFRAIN

[4] = biological target: T3, Cytochrome P450 11B2, mitochondrial; experiment: Inhibition of human aldosterone synthase expressed in chinese hamster V79 cells using 11-deoxycorticosterone as substrate; type: cell-based
CYP19 (aromatase) = biological target: T4, CYP19 (aromatase) (Homo sapiens, UniProt P11511); experiment: Inhibition of human placental CYP19 at 500 nM using androstenedione as substrate; settings: human placental CYP19, probe androstenedione
T4 sequence (P11511 whole entry): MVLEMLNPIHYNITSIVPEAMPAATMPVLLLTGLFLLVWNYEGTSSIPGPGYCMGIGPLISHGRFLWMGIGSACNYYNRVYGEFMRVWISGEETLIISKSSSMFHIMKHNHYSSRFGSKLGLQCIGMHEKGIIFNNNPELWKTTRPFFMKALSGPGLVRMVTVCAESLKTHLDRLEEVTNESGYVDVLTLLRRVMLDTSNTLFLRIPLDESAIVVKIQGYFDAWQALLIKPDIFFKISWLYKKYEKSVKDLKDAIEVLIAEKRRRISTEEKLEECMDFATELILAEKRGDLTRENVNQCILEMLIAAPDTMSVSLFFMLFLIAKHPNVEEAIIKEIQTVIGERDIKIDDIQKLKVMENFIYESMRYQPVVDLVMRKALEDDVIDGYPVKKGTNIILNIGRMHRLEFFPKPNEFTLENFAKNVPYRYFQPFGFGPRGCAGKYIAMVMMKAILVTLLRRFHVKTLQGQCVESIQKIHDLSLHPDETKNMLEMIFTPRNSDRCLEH
In short: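 Human placental CYP19 as enzyme source; substrate androstenedione at 500 nM.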

[5] = biological target: T5, CYP17 (steroid 17-alpha-hydroxylase/17,20 lyase) (Homo sapiens, UniProt P05093); experiment: Inhibition of human CYP17 expressed in Escherichia coli at 2000 nM using progesterone as substrate; settings: probe progesterone
T5 sequence (P05093 whole entry): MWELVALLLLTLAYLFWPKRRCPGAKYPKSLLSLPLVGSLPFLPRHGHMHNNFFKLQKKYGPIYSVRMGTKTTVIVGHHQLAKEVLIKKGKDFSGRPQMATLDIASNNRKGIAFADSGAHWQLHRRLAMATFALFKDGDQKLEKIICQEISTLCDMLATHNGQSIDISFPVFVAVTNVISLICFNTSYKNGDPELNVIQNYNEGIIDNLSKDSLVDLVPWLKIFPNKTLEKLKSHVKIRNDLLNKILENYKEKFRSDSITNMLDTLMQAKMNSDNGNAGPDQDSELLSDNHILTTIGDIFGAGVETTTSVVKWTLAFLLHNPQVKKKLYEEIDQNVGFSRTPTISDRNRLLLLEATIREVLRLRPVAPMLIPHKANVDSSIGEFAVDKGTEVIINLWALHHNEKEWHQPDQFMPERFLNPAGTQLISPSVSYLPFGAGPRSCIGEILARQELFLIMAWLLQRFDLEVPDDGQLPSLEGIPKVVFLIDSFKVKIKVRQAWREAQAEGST
In short: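 50,000 g sediment of homogenate from E. coli recombinantly expressing human CYP17; substrate progesterone at 25 µM; inhibitor tested at 2.0 µM.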

| SMILES | IC50 [1] [µM] | inhibition at 0.5 µM ([2]; probe 11-deoxycorticosterone) [%] | Ratio IC50 (Homo sapiens) | inhibition at 0.5 µM [3] [%] | IC50 [4] [µM] | inhibition at 0.5 µM (CYP19 (aromatase)) [%] | inhibition at 2 µM [5] [%] | inhibition at 0.5 µM ([2]; v79) [%] |
| --- | --- | --- | --- | --- | --- | --- | --- | --- |
| O=C(Nc1cccnc1)c1ccccc1F |  | 1 |  | 34 |  |  |  |  |
| O=C(Nc1cccnc1)c1ccccc1 |  | 2 |  | 30 |  |  |  |  |
| Cc1ccc(C(=O)Nc2cccnc2)cc1 |  | 0 |  | 25 |  |  |  |  |
| O=C(Nc1cccnc1)c1ccc([N+](=O)[O-])cc1 | 24.8 | 0 | 171 | 64 | 0.145 | 0 | 1 |  |
| CC(C)(C(=O)c1cccnc1)c1cccnc1 [METYRAPONE] |  | 94 |  | 79 |  | 0 | 0 |  |
| N#Cc1ccc(C(=O)Nc2cccnc2)cc1 | 7.5 |  | 96 | 81 | 0.078 | 0.2 | 0.2 | 9 |
| COc1ccc(C(=O)Nc2cccnc2)cc1 |  | 0 |  | 19 |  |  |  |  |
| O=C(Nc1cccnc1)c1ccc(F)c(F)c1 | 5.92 | 6 | 111 | 83 | 0.0535 | 0.5 | 1 |  |
| O=C(Nc1cccnc1)c1ccc(Cl)cc1 | 10.2 | 5 | 157 | 88 | 0.065 | 0 | 1.3 |  |
| O=C(Nc1cccnc1)c1cc(F)c(F)cc1F | 16.1 | 2 | 97 | 70 | 0.166 | 0 | 0.6 |  |
| O=C(Nc1cccnc1)c1ccc(Br)cc1 | 16.7 |  | 161 | 64 | 0.104 | 0.1 | 4.3 | 0 |

The next lines start with the values.

| IC50 [1] [µM] | inhibition at 0.5 µM ([2]; probe 11-deoxycorticosterone) [%] | Ratio IC50 (Homo sapiens) | inhibition at 0.5 µM [3] [%] | IC50 [4] [µM] | inhibition at 0.5 µM (CYP19 (aromatase)) [%] | inhibition at 2 µM [5] [%] | inhibition at 0.5 µM ([2]; v79) [%] | SMILES |
| --- | --- | --- | --- | --- | --- | --- | --- | --- |
| 14.3 | 7 | 174 | 86 | 0.082 | 1.1 | 0.3 |  | O=C(Nc1cccnc1)c1ccc(F)cc1 |
|  | 4 |  | 39 |  |  |  |  | O=C(Nc1cccnc1)c1ccncc1 |
|  | 0.1 |  | 2 |  |  |  |  | COc1ccc(C(=O)Nc2cccnc2)cc1OC |
|  | 1 |  | 1 |  |  |  |  | O=C(Nc1cccnc1)c1ccc(C(F)(F)F)cc1 |
|  | 0 |  | 26 |  |  |  |  | O=C(Nc1cccnc1)c1cccc(Cl)c1 |
|  | 0.4 |  | 29 |  |  |  |  | O=C(Nc1cccnc1)c1cncc(Br)c1 |
|  | 0 |  | 6 |  |  |  |  | O=C(Nc1cccnc1)c1ccc(-c2ccccc2)cc1 |
|  | 3 |  | 3 |  |  |  |  | O=C(Nc1cccnc1)c1ccc(OC(F)(F)F)cc1 |
|  | 4 |  | 51 |  |  |  |  | O=C(Nc1cccnc1)c1cccc(Cl)c1Cl |
|  | 3 |  | 8 |  |  |  |  | O=C(Nc1cccnc1)c1cccnc1 |
|  | 91 |  |  |  |  |  |  | O=C1CCc2cc(-c3cncc4ccccc34)ccc2N1 |
